In ChEMBL document CHEMBL1811821, “Cystic fibrosis: a new target for 4-Imidazo[2,1-b]thiazole-1,4-dihydropyridines” (J Med Chem, 2011):
Active and inactive are the calls of the source. The calls are words filed in the database; no cut-off is given here.

Experiments:
[1] = organism: Cavia porcellus; experiment: Negative ionotropic activity in potassium depolarized guinea pig longitudinal smooth muscle assessed as inhibition of calcium-induced contraction at 10^-8 M; type: functional
[2] = Binding affinity to CFTR F508 deletion mutant expressed in forskolin-stimulated FRT cells assessed as increase in iodine influx measured as YFP quenching rate after 24 hrs by fluorescence assay; type: cell-based
How it was run: (§1)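 ΔF508-CFTR and halide-sensitive YFP coexpressed in FRT cells, held at 27 °C for 24 h for rescue, then stimulated 30–40 min with 20 μM forskolin with or without compound at 0.2, 2 and 20 μM. Fluorescence read before and after I– addition (100 mM final). Normalized decay fitted exponentially for maximal quenching rate; dose–response fitted with Hill equation for potency and maximal effect. Three independent determinations.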

[3] = Negative ionotropic activity against potassium-induced contraction in guinea pig left atrium assessed as decrease in developed tension; conditions: Cavia porcellus, Cardiac atrium
[4] = tested on: Aorta; experiment: Vasorelaxant activity in potassium depolarized guinea pig aortic strip assessed as inhibition of calcium-induced contraction at 10^-6 M; type: functional; conditions: Cavia porcellus
How it was run: (§2)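 Guinea pig aortic strips depolarized with 80 mM K+, with cumulative drug addition. Relaxation given as mean ± SEM. […] Student's t-test against control, P < 0.05.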

[5] = Negative ionotropic activity in potassium depolarized guinea pig longitudinal smooth muscle assessed as inhibition of calcium-induced contraction; type: functional, Cavia porcellus
[6] = tested on: Aorta; experiment: Vasorelaxant activity in potassium depolarized guinea pig aortic strip assessed as inhibition of calcium-induced contraction; type: functional, tissue-based; conditions: Cavia porcellus; how it was run: as §2
[7] = Negative chronotropic activity against potassium-induced contraction in guinea pig right atrium assessed as decrease atrial rate at 10^-4 M relative to control; type: functional; conditions: Cavia porcellus, Cardiac atrium
How it was run: (§3)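 Spontaneously beating isolated guinea pig right atrium, pretreatment rate 165–190 beats/min. Drugs added cumulatively. Decrease in atrial rate expressed as percent change from control, n = 7–8. […] Control versus treated tested at each concentration by Student's t-test, P < 0.05. Mean ± SEM.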

[8] = tested on: Cystic fibrosis transmembrane conductance regulator (Homo sapiens), P13569 [F508del]; experiment: Activity at CFTR F508 deletion mutant expressed in forskolin-stimulated FRT cells assessed as maximal increase in iodine influx measured as YFP quenching rate at 0.2 uM after 24 hrs by fluorescence assay; type: cell-based; how it was run: as §1
[9] = tested on: Cystic fibrosis transmembrane conductance regulator (Homo sapiens), P13569 [F508del]; experiment: Activity at CFTR F508 deletion mutant expressed in forskolin-stimulated FRT cells assessed as maximal increase in iodine influx measured as YFP quenching rate after 24 hrs by fluorescence assay; type: cell-based; how it was run: as §1
[10] = Bronchodilatory activity in guinea pig trachea assessed as inhibition of carbachol-induced contraction at 10^-5 M; type: functional; conditions: Cavia porcellus
[11] = Negative ionotropic activity against potassium-induced contraction in guinea pig left atrium assessed as […] at 10^-4 M relative to control; type: functional; conditions: Cavia porcellus, Cardiac atrium
How it was run: (§4)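 Isolated guinea pig left atrium paced at 1 Hz. Drugs added cumulatively. Negative inotropic effect expressed as percent change from control, n = 5–6. […] Student's t-test against control at each concentration, P < 0.05. Mean ± SEM.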

[12] = Bronchodilatory activity in guinea pig trachea assessed as inhibition of carbachol-induced contraction; type: functional, tissue-based, Cavia porcellus
[13] = organism: Cavia porcellus; experiment: Negative ionotropic activity in potassium depolarized guinea pig longitudinal smooth muscle assessed as inhibition of calcium-induced contraction at 10^-7 M; type: functional
[14] = tested on: Aorta; experiment: Vasorelaxant activity in potassium depolarized guinea pig aortic strip assessed as inhibition of calcium-induced contraction at 10^-4 M; type: functional; conditions: Cavia porcellus; how it was run: as §2
[15] = Bronchodilatory activity in guinea pig trachea assessed as inhibition of carbachol-induced contraction at 10^-4 M; type: functional; conditions: Cavia porcellus
[16] = Negative chronotropic activity against potassium-induced contraction in guinea pig right atrium assessed as decrease atrial rate at 10^-6 M relative to control; type: functional; conditions: Cavia porcellus, Cardiac atrium; how it was run: as §3
[17] = organism: Cavia porcellus; experiment: […] activity in potassium depolarized guinea pig longitudinal smooth muscle assessed as inhibition of calcium-induced contraction at 5 X 10^-9 M; type: functional
[18] = Negative ionotropic activity against potassium-induced contraction in guinea pig left atrium assessed as […] at 10^-7 M relative to control; type: functional; conditions: Cavia porcellus, Cardiac atrium; how it was run: as §4
[19] = Negative chronotropic activity against potassium-induced contraction in guinea pig right atrium assessed as decrease atrial rate at 5 X 10^-7 M relative to control; type: functional; conditions: Cavia porcellus, Cardiac atrium; how it was run: as §3
[20] = Negative chronotropic activity against potassium-induced contraction in guinea pig right atrium assessed as decrease atrial rate; type: functional, tissue-based; conditions: Cavia porcellus, Cardiac atrium; how it was run: as §3
[21] = Negative chronotropic activity against potassium-induced contraction in guinea pig right atrium assessed as decrease atrial rate at 10^-7 M relative to control; type: functional; conditions: Cavia porcellus, Cardiac atrium
How it was run: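 Isolated spontaneously beating guinea pig right atrium with pretreatment heart rate of 165–190 beats/min. Compound was added cumulatively. Atrial rate decrease at the stated concentration is given as percent change from control, mean ± SEM, n = 7–8. Control versus treated values at each concentration were compared by Student's t-test at P < 0.05.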

[22] = Negative ionotropic activity against potassium-induced contraction in guinea pig left atrium assessed as […] at 10^-5 M relative to control; type: functional; conditions: Cavia porcellus, Cardiac atrium; how it was run: as §4
[23] = Bronchodilatory activity in guinea pig trachea assessed as inhibition of carbachol-induced contraction at 10^-7 M; type: functional; conditions: Cavia porcellus
[24] = organism: Cavia porcellus; experiment: Negative ionotropic activity in potassium depolarized guinea pig longitudinal smooth muscle assessed as inhibition of calcium-induced contraction at 10^-6 M; type: functional
[25] = Negative chronotropic activity against potassium-induced contraction in guinea pig right atrium assessed as decrease atrial rate at 5 X 10^-6 M relative to control; type: functional; conditions: Cavia porcellus, Cardiac atrium; how it was run: as §3
[26] = organism: Cavia porcellus; experiment: Negative ionotropic activity in potassium depolarized guinea pig longitudinal smooth muscle assessed as inhibition of calcium-induced contraction at 3 X 10^-7 M; type: functional
[27] = Negative chronotropic activity against potassium-induced contraction in guinea pig right atrium assessed as decrease atrial rate at 10^-5 M relative to control; type: functional; conditions: Cavia porcellus, Cardiac atrium; how it was run: as §3
[28] = Ratio EC50 for negative chronotropic activity against potassium-induced contraction in guinea pig right atrium to EC50 for negative […] activity against potassium-induced contraction in guinea pig left atrium; type: functional, Cavia porcellus, Cardiac atrium
[29] = Negative ionotropic activity against potassium-induced contraction in guinea pig left atrium assessed as […] at 5 X 10^-5 M relative to control; type: functional; conditions: Cavia porcellus, Cardiac atrium; how it was run: as §4
[30] = tested on: Cystic fibrosis transmembrane conductance regulator (Homo sapiens), P13569 [F508del]; experiment: Activity at CFTR F508 deletion mutant expressed in forskolin-stimulated FRT cells assessed as maximal increase in iodine influx measured as YFP quenching rate up to 20 uM after 24 hrs by fluorescence assay; type: cell-based; how it was run: as §1
[31] = Negative ionotropic activity against potassium-induced contraction in guinea pig left atrium assessed as […] at 5 X 10^-6 M relative to control; type: functional; conditions: Cavia porcellus, Cardiac atrium; how it was run: as §4
[32] = tested on: Aorta; experiment: Vasorelaxant activity in potassium depolarized guinea pig aortic strip assessed as inhibition of calcium-induced contraction at 5 X 10^-5 M; type: functional; conditions: Cavia porcellus; how it was run: as §2
[33] = organism: Cavia porcellus; experiment: Negative ionotropic activity in potassium depolarized guinea pig longitudinal smooth muscle assessed as inhibition of calcium-induced contraction at 5 X 10^-5 M; type: functional
[34] = tested on: Aorta; experiment: Vasorelaxant activity in potassium depolarized guinea pig aortic strip assessed as inhibition of calcium-induced contraction at 10^-5 M; type: functional; conditions: Cavia porcellus; how it was run: as §2
[35] = Negative ionotropic activity against potassium-induced contraction in guinea pig left atrium assessed as […] at 10^-6 M relative to control; type: functional; conditions: Cavia porcellus, Cardiac atrium; how it was run: as §4
[36] = organism: Cavia porcellus; experiment: Negative ionotropic activity in potassium depolarized guinea pig longitudinal smooth muscle assessed as inhibition of calcium-induced contraction at 10^-5 M; type: functional
[37] = tested on: Aorta; experiment: Vasorelaxant activity in potassium depolarized guinea pig aortic strip assessed as inhibition of calcium-induced contraction at 5 X 10^-7 M; type: functional; conditions: Cavia porcellus; how it was run: as §2
[38] = Ratio EC50 for nifedipine to compound for negative […] activity against potassium-induced contraction in left atrium of guinea pig; type: functional, Cavia porcellus, Cardiac atrium
[39] = organism: Cavia porcellus; experiment: Negative ionotropic activity in potassium depolarized guinea pig longitudinal smooth muscle assessed as inhibition of calcium-induced contraction at 5 X 10^-7 M; type: functional

Sequence of Cystic fibrosis transmembrane conductance regulator (Homo sapiens), P13569 [F508del] (P13569 as listed by the source): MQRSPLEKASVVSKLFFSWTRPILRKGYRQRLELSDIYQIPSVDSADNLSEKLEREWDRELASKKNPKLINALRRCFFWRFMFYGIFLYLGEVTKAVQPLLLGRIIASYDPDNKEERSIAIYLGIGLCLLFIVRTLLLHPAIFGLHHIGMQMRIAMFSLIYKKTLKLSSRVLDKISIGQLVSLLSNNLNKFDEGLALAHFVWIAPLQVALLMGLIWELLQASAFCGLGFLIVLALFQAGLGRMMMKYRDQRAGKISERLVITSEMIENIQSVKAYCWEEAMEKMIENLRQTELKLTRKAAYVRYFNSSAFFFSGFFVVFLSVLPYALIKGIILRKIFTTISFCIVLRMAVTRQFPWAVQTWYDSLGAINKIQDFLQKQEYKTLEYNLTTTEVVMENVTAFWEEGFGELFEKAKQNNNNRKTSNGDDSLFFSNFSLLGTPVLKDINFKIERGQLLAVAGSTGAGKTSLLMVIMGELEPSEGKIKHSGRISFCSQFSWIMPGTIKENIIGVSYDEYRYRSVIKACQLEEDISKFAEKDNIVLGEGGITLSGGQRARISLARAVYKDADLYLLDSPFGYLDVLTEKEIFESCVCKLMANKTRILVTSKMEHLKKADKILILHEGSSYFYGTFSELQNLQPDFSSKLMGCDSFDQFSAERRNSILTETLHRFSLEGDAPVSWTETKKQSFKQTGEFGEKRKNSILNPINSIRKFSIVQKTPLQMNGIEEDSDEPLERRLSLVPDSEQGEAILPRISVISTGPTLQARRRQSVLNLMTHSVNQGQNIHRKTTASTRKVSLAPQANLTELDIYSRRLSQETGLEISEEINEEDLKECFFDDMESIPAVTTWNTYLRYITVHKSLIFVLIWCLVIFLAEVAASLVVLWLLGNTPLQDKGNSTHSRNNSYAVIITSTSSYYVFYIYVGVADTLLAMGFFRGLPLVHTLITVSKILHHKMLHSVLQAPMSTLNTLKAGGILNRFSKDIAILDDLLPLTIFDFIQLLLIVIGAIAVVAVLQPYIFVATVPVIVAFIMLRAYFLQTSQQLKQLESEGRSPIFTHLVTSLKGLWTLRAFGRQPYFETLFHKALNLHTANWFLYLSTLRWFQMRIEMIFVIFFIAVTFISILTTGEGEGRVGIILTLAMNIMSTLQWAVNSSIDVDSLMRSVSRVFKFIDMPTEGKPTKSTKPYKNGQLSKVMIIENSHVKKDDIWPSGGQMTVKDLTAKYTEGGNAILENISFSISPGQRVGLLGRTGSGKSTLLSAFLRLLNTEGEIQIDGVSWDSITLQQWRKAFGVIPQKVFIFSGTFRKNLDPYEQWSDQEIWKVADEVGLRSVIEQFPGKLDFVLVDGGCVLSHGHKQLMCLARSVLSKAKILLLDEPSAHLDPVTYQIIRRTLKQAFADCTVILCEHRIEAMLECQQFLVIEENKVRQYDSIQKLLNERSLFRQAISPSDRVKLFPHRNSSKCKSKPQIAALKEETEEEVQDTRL

| SMILES | Kd [2] | EC50 [3] | IC50 [5] | Activity [8] | Emax [9] | inhibition at 10 µM [10] | IC50 [12] | inhibition at 100 µM [14] | EC50 [20] | also measured |
| --- | --- | --- | --- | --- | --- | --- | --- | --- | --- | --- |
| COC(=O)C1=C(C)NC(C)=C(C(=O)OC)C1c1c(-c2ccc(OC(F)(F)F)cc2)nc2sccn12 | 3.5 µM | 2.33 µM | 0.0033 µM | inactive | 64 ms-1 | 26% | – | – | – | inhibition [1]: 73%; inhibition at 1 µM [4]: 60%; IC50 [6]: 0.016 µM; inhibition at 100 µM [7]: 33%; inhibition at 100 µM [11]: 89% |
| CCOC(=O)C1=C(C)NC(C)=C(C(=O)OCC)C1c1c(C(F)(F)F)nc2sccn12 | 19.4 µM | 1.07 µM | 0.014 µM | inactive | 60 ms-1 | – | 1.11 µM | 48% | – | inhibition [13]: 90%; inhibition at 100 µM [11]: 93%; inhibition at 100 µM [15]: 77%; inhibition at 1 µM [16]: 40% |
| CCOC(=O)C1=C(C)NC(C)=C(C(=O)OCC)C1c1c(-c2ccc(C(F)(F)F)cc2)nc2sccn12 | 0.18 µM | 0.033 µM | 0.00088 µM | inactive | 42 ms-1 | 57% | 0.13 µM | 6% | 0.15 µM | inhibition [17]: 83%; inhibition at 0.1 µM [18]: 90%; inhibition at 0.5 µM [19]: 64% |
| COC(=O)C1=C(C)NC(C)=C(C(=O)OC)C1c1ccccc1[N+](=O)[O-] [NIFEDIPINE] | 2.9 µM | 0.26 µM | – | – | 58 ms-1 | 62% | 0.096 µM | – | 0.039 µM | inhibition [17]: 70%; inhibition at 1 µM [4]: 82%; IC50 [6]: 0.009 µM; inhibition at 0.1 µM [21]: 85%; inhibition at 10 µM [22]: 97% |
| COC(=O)C1=C(C)NC(C)=C(C(=O)OC)C1c1c(C(F)(F)F)nc2sc(C)cn12 | 12 µM | – | 0.095 µM | inactive | 60 ms-1 | – | 0.031 µM | – | – | inhibition at 0.1 µM [23]: 64%; inhibition [24]: 92% |
| CCOC(=O)C1=C(C)NC(C)=C(C(=O)OCC)C1c1c(Cl)nc2sc(C)cn12 | 8.4 µM | 0.031 µM | 0.057 µM | inactive | 60 ms-1 | – | 2.34 µM | 8% | – | inhibition at 5 µM [25]: 36%; inhibition at 0.1 µM [18]: 56% |
| COC(=O)C1=C(C)NC(C)=C(C(=O)OC)C1c1c(C(F)(F)F)nc2sccn12 | 28.3 µM | – | 0.21 µM | inactive | 60 ms-1 | – | – | – | – | inhibition [26]: 70% |
| C=CCOC(=O)C1=C(C)NC(C)=C(C(=O)OCC=C)C1c1c(-c2ccc(C(F)(F)F)cc2)nc2sc(C)c(C)n12 | 0.32 µM | 0.27 µM | 0.46 µM | inactive | 42 ms-1 | – | – | 32% | 8.96 µM | inhibition at 10 µM [27]: 52%; Ratio EC50 [28]: 33; inhibition [24]: 72%; inhibition at 50 µM [29]: 93% |
| C=CCOC(=O)C1=C(C)NC(C)=C(C(=O)OCC=C)C1c1c(-c2cc(OC)ccc2OC)nc2sccn12 | – | 0.34 µM | 0.32 µM | inactive | – | – | – | 31% | – | Activity [30]: inactive; inhibition at 5 µM [31]: 81%; inhibition at 1 µM [16]: 32% |
| O=c1c(-c2ccc(O)cc2)coc2cc(O)cc(O)c12 [GENISTEIN] | – | 0.028 µM | 9.95 µM | – | 61 ms-1 | 14% | – | – | 44.5 µM | inhibition at 50 µM [32]: 22%; inhibition at 5 µM [31]: 71%; inhibition at 100 µM [7]: 68%; inhibition [33]: 84% |
| CCOC(=O)C1=C(C)NC(C)=C(C(=O)OCC)C1c1cccc(Oc2ccccc2)c1 | 0.37 µM | 0.029 µM | 0.23 µM | – | 62 ms-1 | 30% | – | – | – | inhibition at 10 µM [34]: 17%; inhibition at 5 µM [25]: 38%; inhibition at 1 µM [35]: 80%; inhibition [36]: 83% |
| COC(=O)C1=C(C)NC(C)=C(C(=O)OC)C1c1c(-c2ccc(C(F)(F)F)cc2)nc2sccn12 | 3.2 µM | 0.12 µM | 0.0046 µM | inactive | 64 ms-1 | 67% | 0.061 µM | – | – | inhibition [1]: 69%; inhibition at 0.5 µM [37]: 36%; inhibition at 0.1 µM [21]: 33%; Ratio EC50 [38]: 2.6; inhibition at 10 µM [22]: 96% |
| COC(=O)C1=C(C)NC(C)=C(C(=O)OC)C1c1c(-c2cccc(C(F)(F)F)c2)nc2sccn12 | 2.8 µM | – | 0.036 µM | inactive | 65 ms-1 | – | – | – | – | inhibition at 0.1 µM [23]: 19%; inhibition [39]: 96%; Ratio EC50 [28]: 12 |
